The values below come from ChEMBL document CHEMBL4680079, “Discovery of a Quinoline-4-carboxamide Derivative with a Novel Mechanism of Action, Multistage Antimalarial Activity, and Potent in Vivo Efficacy” (J Med Chem, 2016).

In series [1] the test system is Plasmodium berghei. The series can be described thus: Antiplasmodial activity against Plasmodium berghei ANKA infected in NMRI mouse assessed as survival days at 30 mg/kg, po QD for 4 days. It counts as functional. The note with it: time 4 day.
The nature of series [2]: Volume of distribution at steady state in Sprague-Dawley rat at 1 mg/kg, iv administered as bolus dose by UPLC-MS/MS analysis. It counts as ADME, organism-based. The settings on record: in vivo, 1 mg/kg. The method in brief: (§1)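 Male Sprague Dawley rats (n=3/route) received an iv bolus solution at 1 mg free base/kg (5 mL/kg; 5% DMSO in saline). Blood sampled from 5 min to 30 or 48 h post-dose, mixed with two volumes water, frozen, then analysed by UPLC-MS/MS. Parameters derived from the blood concentration-time curve.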

Series [3] relates to Plasmodium berghei. The series can be described thus: Antiplasmodial activity against Plasmodium berghei ANKA infected in NMRI mouse assessed as reduction in parasitemia at 30 mg/kg, po QD for 4 days. It counts as functional. Set-up: scale not given: the % may be the effect or the level left. The note with it: time 4 day. The method in brief: (§2)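 Female NMRI mice (n=3 per group, randomized, not blinded) infected with GFP-transfected P. berghei ANKA. Oral dosing once daily for 4 days in 10% DMSO/40% PEG400/50% water or HPMC suspension vehicle. Parasitaemia measured by flow cytometry on blood collected 96 h after infection. Mice watched for toxicity over 4 h post-dose each day.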

Series [4] in a line: Tmax in Sprague-Dawley rat at 5 mg/kg, po administered via gavage by UPLC-MS/MS analysis. The settings on record: in vivo. Type of series: ADME, organism-based. The method in brief:
(§3)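 Male Sprague Dawley rats (n=3) gavaged with a solution at 5 mg free base/kg (10 mL/kg; 0.5% w/v HPMC, 0.4% v/v Tween 80, 0.5% v/v benzyl alcohol). Blood sampled at 5, 15, 30 min and 1, 2, 4, 6, 8, 24, 30, 48 h, diluted with two volumes water, analysed by UPLC-MS/MS.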

The nature of series [5]: Cmax in NMRI mouse at 3 mg/kg, po administered as gavage by UPLC-MS/MS analysis. Type of series: ADME, organism-based. Set-up: route oral, dose 3 mg/kg. The note with it: in vivo.
A short description of series [6]: Permeability of the compound at 10 uM incubated for 5 hrs by UPLC-MS/MS analysis based PAMPA method. Type of series: ADME. The note with it: read-out: permeability. The essentials: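 PAMPA run on a lipid-oil-lipid tri-layer filter at pH 7.4. Compound at 10 μM in PBS (DMSO ≤5%) in donor wells, PBS in acceptor wells, kept 5 h at room temperature. Both compartments quantified by UPLC-MS/MS. Data accepted only when recovery exceeded 70%.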

Series [7] deals with Plasmodium berghei. Nature of the series: Antiplasmodial activity against Plasmodium berghei ANKA infected in NMRI mouse assessed as survival days at 1 mg/kg, po QD for 4 days. The settings on record: time 4 day. It counts as functional.
The nature of series [8]: Clearance in Sprague-Dawley rat blood at 1 mg/kg, iv administered as bolus dose by UPLC-MS/MS analysis. It counts as ADME, organism-based. The method in brief:
as §1

Series [9] has as its system Plasmodium falciparum. The series can be described thus: Antiplasmodial activity against drug resistant Plasmodium falciparum 7G8 by [3H]hypoxanthine incorporation assay. Type of series: functional, organism-based. The essentials:
(§4)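 Strains (K1, W2, 7G8, TM90C2A, D6, V1/S resistant; NF54 sensitive) cultured by the Trager and Jensen method; EC50 determined in vitro from [3H]hypoxanthine incorporation.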

Series [10] has as its target Voltage-gated inwardly rectifying potassium channel KCNH2 (Homo sapiens, UniProt Q12809). Nature of the series: Inhibition of human ERG by IonWorks patch-clamp electrophysiology method. The method in brief:
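hERG K⁺ channel inhibition measured by IonWorks patch-clamp electrophysiology. Eight-point concentration-response curves made from 3-fold serial dilutions down from the maximum final assay concentration. Each curve generated on 2 occasions.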
(In general: In patch-clamp work, channel activity is measured electrically.)

Series [11] relates to Plasmodium berghei. Nature of the series: Antiplasmodial activity against Plasmodium berghei ookinete form assessed as growth inhibition incubated for 22 hrs by GFP-based fluorescence microscopic analysis. It counts as functional, organism-based.
Series [12] is described as follows: Volume of distribution at steady state in NMRI mouse at 1 mg/kg, iv administered as bolus dose by UPLC-MS/MS analysis. The settings on record: in vivo. Type of series: ADME, organism-based.
A short description of series [13]: AUC in Sprague-Dawley rat at 5 mg/kg, po administered via gavage by UPLC-MS/MS analysis. The note with it: in vivo. It counts as ADME, organism-based. Set-up: dose 5 mg/kg. The essentials:
as §3

Series [14] is described as follows: Blood clearance in NMRI mouse at 1 mg/kg, iv administered as bolus dose by UPLC-MS/MS analysis. Type of series: ADME, organism-based.
Series [15] concerns Plasmodium berghei. The series can be described thus: Antiplasmodial activity against Plasmodium berghei ANKA infected in NMRI mouse assessed as survival days at 3 mg/kg, po QD for 4 days. It counts as functional. The settings on record: time 4 day.
Series [16] concerns Plasmodium falciparum. Nature of the series: Antiplasmodial activity against drug resistant Plasmodium falciparum […] [3H]hypoxanthine incorporation assay. It counts as functional, organism-based. The essentials: as §4
For series [17], the system named is Plasmodium berghei. Nature of the series: Antiplasmodial activity against Plasmodium berghei ANKA infected in NMRI mouse assessed as reduction in parasitemia at 10 mg/kg, po QD for 4 days. Type of series: functional. Set-up: scale not given: the % may be the effect or the level left. The note with it: time 4 day. The method in brief: as §2
Series [18] has as its system Plasmodium berghei. Nature of the series: Antiplasmodial activity against Plasmodium berghei ANKA infected in NMRI mouse assessed as cure rate at 30 mg/kg, po QD for 4 days. It counts as functional, organism-based. The settings on record: time 4.0 day. The method in brief: as §2
The test system of series [19] is Plasmodium berghei. The series can be described thus: Antiplasmodial activity against Plasmodium berghei ANKA infected in NMRI mouse assessed as survival days at 10 mg/kg, po QD for 4 days. It counts as functional. The note with it: time 4 day.
A short description of series [20]: Half-life in NMRI mouse at 1 mg/kg, iv administered as bolus dose by UPLC-MS/MS analysis. Type of series: ADME, organism-based. The settings on record: in vivo.

SMILES strings stand for the structures. Activity calls are given as the source filed them. No cut-off for these calls is given here. A value given as a limit tells only on which side of the number the result lay.

Voltage-gated inwardly rectifying potassium channel KCNH2, sequence (Q12809 whole entry): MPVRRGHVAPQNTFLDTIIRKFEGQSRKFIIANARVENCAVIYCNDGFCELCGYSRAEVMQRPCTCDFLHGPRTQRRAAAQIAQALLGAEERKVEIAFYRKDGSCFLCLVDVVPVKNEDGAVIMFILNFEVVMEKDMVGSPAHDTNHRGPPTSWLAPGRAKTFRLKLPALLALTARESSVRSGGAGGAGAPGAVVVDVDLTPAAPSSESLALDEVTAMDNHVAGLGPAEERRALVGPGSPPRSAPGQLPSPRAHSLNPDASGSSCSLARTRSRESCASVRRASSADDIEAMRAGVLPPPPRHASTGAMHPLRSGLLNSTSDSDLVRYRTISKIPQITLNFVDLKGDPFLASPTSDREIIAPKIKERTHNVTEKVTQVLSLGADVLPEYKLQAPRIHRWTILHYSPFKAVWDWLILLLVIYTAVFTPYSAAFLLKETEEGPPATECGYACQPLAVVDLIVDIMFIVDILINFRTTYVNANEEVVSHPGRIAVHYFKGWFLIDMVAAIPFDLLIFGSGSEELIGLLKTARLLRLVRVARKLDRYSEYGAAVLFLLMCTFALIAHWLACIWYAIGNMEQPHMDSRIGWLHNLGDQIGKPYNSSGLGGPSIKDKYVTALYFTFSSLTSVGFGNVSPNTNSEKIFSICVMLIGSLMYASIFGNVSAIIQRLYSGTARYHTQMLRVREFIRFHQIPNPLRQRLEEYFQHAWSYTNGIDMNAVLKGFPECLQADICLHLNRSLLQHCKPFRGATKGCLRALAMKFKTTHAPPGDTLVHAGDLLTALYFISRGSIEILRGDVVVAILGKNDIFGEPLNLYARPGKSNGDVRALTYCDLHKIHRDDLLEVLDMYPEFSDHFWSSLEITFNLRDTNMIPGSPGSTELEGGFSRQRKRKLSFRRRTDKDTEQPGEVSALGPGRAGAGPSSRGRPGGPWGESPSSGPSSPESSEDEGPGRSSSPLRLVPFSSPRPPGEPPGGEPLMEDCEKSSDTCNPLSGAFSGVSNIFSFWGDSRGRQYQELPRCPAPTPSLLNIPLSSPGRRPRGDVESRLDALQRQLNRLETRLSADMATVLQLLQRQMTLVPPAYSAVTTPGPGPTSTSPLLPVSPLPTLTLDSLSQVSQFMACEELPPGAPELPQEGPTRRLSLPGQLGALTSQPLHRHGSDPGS

In the case of `O=C(NCCN1CCCC1)c1cc(-c2ccc(CN3CCOCC3)cc2)nc2ccc(F)cc12` [CABAMIQUINE], the Survival in the series on Plasmodium berghei [1] was more than 30 days; with Plasmodium berghei [7], 14 days; with Plasmodium berghei [15], 25 days; in the series on Plasmodium berghei [19] it was more than 30 days. In addition, the Vdss in series [2] and in series [12] was 15 L/kg throughout. Besides, the Activity with Plasmodium berghei [3] and in the series on Plasmodium berghei [17] was 99.9% throughout. The Tmax in series [4] stood at 4 h. In series [5], this compound gave a Cmax of 90 ng/mL. In series [6], the Papp at 5 h, 10 µM stood at 7.3 ×10⁻⁶ cm/s. For the same compound, the clearance came out at 18 mL/min/kg in series [8] and 12 mL/min/kg in series [14]. Further, the EC50 was found to be 0.4 nM in the series on Plasmodium falciparum [9], 5 nM with Plasmodium berghei [11] and 0.3 nM with Plasmodium falciparum [16]. The same compound yielded an IC50 in series [10] of 16000 nM. Moreover, in [13], the AUC is 3340 ng·h/mL. Further, the result in the series with Plasmodium berghei [18] was Active. The t1/2 in series [20] came out at 16 h.

Broadly, the Vdss is the apparent volume that relates the amount in the body to the concentration in plasma or blood. In general, Tmax refers to the time from dosing to the highest level. For orientation: Cmax means the peak of the concentration-time curve. Broadly, the clearance is the volume of plasma or blood freed of the substance per unit of time. Usually EC50 stands for the concentration needed to bring the measured effect to its halfway point. The IC50 is the concentration that gives 50% inhibition. The term AUC denotes concentration integrated over time.
